# About 460 (18%) of roughly 2,500 compounds were called active. These entries were drawn from the full list. Values without a mark were called inactive.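 Rule for the calls: active = mean activation above a cutoff of low control average plus 3 SD from the earlier screen (cut at about 12% in these data); inactive = the rest.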
# Assay: compound fluorescence interference without thin filaments, confirmation, artefact control for cardiac RTF calcium sensitizer project, biochemical (AID 504382)
# Conditions: IANBD fluorescence interference counterscreen, buffer, EC20 Ca2+; at 7.2 µM; hits give high values
# Outline: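 Medium: MOPS/KCl/MgCl2/EGTA/NTA/DTT buffer, pH 7.2 | Reagent: EC20 calcium, 0.472 mM | Compound dosing: 7.2 µM single dose | Times: 15 min compound exposure at 25 °C | Signal: Fluorescence, 480/540 nm | Measure: Interference relative to controls | Repeats: Triplicate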
row,Structure (SMILES),fluorescence artifact activation
1,COc1cc(/C=C2/C(=O)NC(=O)N(c3ccc(C)cc3)C2=O)cc(OC)c1OC,0.06%
2,O=[N+]([O-])c1ccc(N2CCCCCC2)c2nonc12,6.24%
3,C=Cn1ccnc1P(=S)(c1nccn1C=C)c1nccn1C=C,6.72%
4,CNS(=O)(=O)c1ccc(N=Cc2c(O)n(-c3ccccc3)c(=O)[nH]c2=O)cc1,8.1%
5,CCN(CC)c1ccc(/C=C2\C(=O)NC(=S)N(C)C2=O)o1,7.26%
6,CCN1C(=O)C(=Cc2ccc(N3CCOCC3)o2)C(=O)N(CC)C1=S,0.14%
7,COC(=O)C1=C(c2cccc(C#N)c2)C[C@@H]2CC[C@H]1N2C(=O)N1CCOCC1,1.36%
8,O=c1[nH]c(=S)n(-c2ccc(Br)cc2)c(O)c1C=Nc1ccc(N2CCOCC2)cc1,0.07%
9,O=C(CN1CCN(c2ccccc2F)CC1)Nc1cccnc1Cl,6.53%
10,N#CC(C#N)=Cc1ccc(-c2ccccc2F)o1,6.89%
11,COC(=O)C1=C(c2cccc(OC)c2OC)C[C@@H]2CC[C@H]1N2C(=O)NCc1ccco1,1.08%
12,FC(F)(F)c1ccc2c(c1)nnn2C1CCN(Cc2nnnn2Cc2ccccc2)CC1,0.25%
13,Cn1c(O)c(/C=C/C=Nc2ccccc2)c(=O)n(C)c1=S,5.68%
14,CC1=C[C@@H]2c3cccc4[nH]cc(c34)C[C@H]2N(C)C1,14.5% (active)
15,Nc1ccc2ccc3cccc[n+]3c2c1,0.21%
16,N#CC(C#N)=Cc1ccc(C=C(C#N)C#N)cc1,0.08%
17,CN1CCc2cc3c(c4c2C1Cc1ccccc1-4)OCO3 (configuration not stated),0.18%
18,CCc1ccccc1N1C(=O)/C(=C/c2ccc(N3CCN(C)CC3)o2)C(=O)NC1=S,119% (active)
19,Cc1ccc(C)c(Cn2c(C(=O)O)c(C=O)c3ccccc32)c1,0.2%

row,Structure (SMILES),fluorescence artifact activation
1,Cc1cc(Cl)nc(N)n1,14.3% (active)
2,COC(=O)C1=C(c2ccc(F)cc2OCc2ccccc2)C[C@@H]2CC[C@H]1N2C(=O)NCc1ccc(OC)c(OC)c1,57% (active)
3,C[C@]12CCC3C(CC[C@H]4C[C@@H](O)[C@H](O)C[C@]34C)C1CC[C@@H]2O (some centres not stated),4.4%
4,O=c1cc(C(F)(F)F)c2cc3c4c(c2o1)CCCN4CCC3,19.7% (active)
5,COc1ccc(N2C(=O)/C(=C/c3ccc(N(C)C)o3)C(=O)NC2=S)cc1,92% (active)
6,CCOC(=O)c1cc(CC)sc1/N=C/c1c(O)[nH]c(=S)[nH]c1=O,1.47%
7,COc1cccc2c1C(=O)c1c(O)c3c(c(O)c1C2=O)CC(O)(C(C)=NO)CC3OC1CC(N)C(O)C(C)O1 (configuration not stated),0.43%
8,COc1ccc(-n2c(O)c(/C=C/C=Nc3ccccc3)c(=O)[nH]c2=O)cc1,-0.12%
9,C[C@]12CCC(=O)C=C1CC[C@@H]1[C@@H]2CC[C@]2(C)C(=O)CC[C@@H]12,0.01%
10,CCC1(C)OC(c2ccccc2)=C/C(=C/C=C2C(=O)NC(=O)NC2=O)O1 (configuration not stated),4.44%
11,COC(=O)[C@H]1C[C@@H]1[C@H](NP(=O)(c1ccccc1)c1ccccc1)c1ccccc1,0.01%
12,COC(=O)C1=C(c2cccc(OC)c2OC)C[C@@H]2CC[C@H]1N2C(=O)NCCCOC(C)C,0.79%
13,CCCc1cc(=O)oc2cc(OCC(=O)N3CCC(C(=O)O)(c4ccccc4)CC3)ccc12,0.1%
14,C=CCN1C(=O)/C(=C\c2ccc(N3CCOCC3)o2)C(=O)NC1=S,0.23%
15,O=C1NC(=S)SC1=Cc1ccc(N(CCCl)CCCl)cc1,-0.09%
16,CCOc1ccc(N2C(=O)NC(=O)/C(=C\c3ccc(N4CCCCC4)o3)C2=O)cc1,51.4% (active)
17,O=[N+]([O-])c1ccc(N2CCCC2)c2ncccc12,9.73%
18,C#C[C@]1(O)CC[C@H]2[C@@H]3CCC4=Cc5nc6nc7ccccc7n6cc5C[C@]4(C)[C@H]3CC[C@@]21C,0.16%
19,Cc1ccc(/C=C2/Sc3ccc(C(=O)N4CCC5(CC4)OCCO5)cc3NC2=O)cc1,38.7% (active)

row,Structure (SMILES),fluorescence artifact activation
1,CN(C)P(=O)(CCl)Nc1ccccc1 (configuration not stated),10%
2,O=C1NC(=O)C(=Cc2ccc(N3CCOCC3)o2)C(=O)N1,-0.04%
3,COc1ccccc1N1C(=O)NC(=O)/C(=C/c2ccc3c4c(cccc24)CC3)C1=O,0.07%
4,CCN(CC)C(=O)c1ccc(NC(=O)COc2ccc([N+](=O)[O-])cc2Cl)cc1,0.19%
5,CCOP(=O)(Cc1cc(C#N)oc1C)OCC,0.13%
6,NC(=O)c1c(NC(=O)c2ccc(S(=O)(=O)N(CCCl)CCCl)cc2)sc2c1CCCCC2,0.08%
7,C=CCn1c(O)c(C=NC2CCN(Cc3ccccc3)CC2)c(=O)[nH]c1=O,-0.06%
8,CN1Cc2c(c(C#N)c(N)n(C)c2=S)CC1(C)C,-0.06%
9,OC12CCCCC1C(c1ccccc1)NCC2 (configuration not stated),0.14%
10,C/C(=N\N1CCCCC1c1cccnc1)c1c(O)n(C2CCCCC2)c(=S)[nH]c1=O (configuration not stated),13.8% (active)
11,CCOCCCn1c(N)c(C(=O)Nc2sc3c(c2C(=O)OC)CCCC3)c2nc3ccccc3nc21,2.92%
12,COc1ccc(OC)c(-n2c(O)c(C=NCCN3CCNCC3)c(=O)[nH]c2=S)c1,3.37%
13,CCn1c(O)c(C=Nc2ccc(N3CCOCC3)cc2)c(=O)n(CC)c1=S,23.9% (active)
14,CN1C(=O)C(=Cc2ccc(N3CCOCC3)o2)C(=O)N(C)C1=S,0.02%
15,Cc1ccc(N2C(=O)NC(=O)/C(=C\c3ccoc3)C2=O)cc1,0.07%
16,COc1ccc2c3c([nH]c2c1)C(C)=NCC3,0.04%
17,CN1C(=O)/C(=C/c2ccc(N3CCCCCC3)o2)C(=O)NC1=S,1.84%
18,Cn1c(O)c(/C=C/C=Nc2ccccc2)c(=O)n(C)c1=O,-0.08%
19,Cc1ccccc1N1C(=O)NC(=O)/C(=C/c2ccc(N3CCOCC3)o2)C1=O,14.1% (active)
